The record followed here is ChEMBL document CHEMBL2401663, “(Biphenyl-4-yl)methylammonium chlorides: potent anticonvulsants that modulate Na+ currents” (J Med Chem, 2013).

SMILES strings stand for the structures. Calls of active or inactive are those of the source. The calls are words filed in the database; no cut-off is given here.

Data set [1] concerns Mus musculus. As to the kind of experiment: Anticonvulsant activity against ip dosed albino CF1 mouse after 0.25 to 2 hrs by subcutaneous pentylenetetrazol test. The class given is functional.
Data set [2] deals with Mus musculus. As to the kind of experiment: Anticonvulsant activity against ip dosed albino CF1 mouse after 0.5 to 4 hrs by 6 Hz psychomotor seizure test. It is filed as functional.
Data set [3] concerns Mus musculus. As to the kind of experiment: Anticonvulsant activity against ip dosed albino CF1 mouse after 0.25 to 1 hr by maximal electroshock seizure test. The class given is functional.
Data set [4] in a line: Toxicity in po dosed albino Sprague-Dawley rat assessed as behavioral toxicity after 0.25 to 4 hrs. It is filed as organism-based. The note with it: in vivo. The method in brief:
(§1)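 Male albino Sprague-Dawley rats dosed ip or orally, scored for behavioral toxicity (neurological impairment). TD50 is in mg/kg, taken at the time of peak effect.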

In data set [5] the test system is Rattus norvegicus. As to the kind of experiment: Anticonvulsant activity against po dosed albino Sprague-Dawley rat after 0.25 to 4 hrs by maximal electroshock seizure test. It is filed as functional. In short, it runs like this:
(§2)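 Male albino Sprague-Dawley rats dosed ip or orally under the NIH Anticonvulsant Screening Program, tested by maximal electroshock seizure.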
(In general: In the maximal electroshock model the usual endpoint is tonic extension of the hind limbs.)

For data set [6], the system named is Rattus norvegicus. As to the kind of experiment: Anticonvulsant activity against ip dosed albino Sprague-Dawley rat after 0.25 to 0.5 hrs by maximal electroshock seizure test. It is filed as functional. The method in brief: as §2
Data set [7] is described as follows: Toxicity in ip dosed albino CF1 mouse after 0.25 to 4 hrs by rotorod test. It is filed as organism-based. As to conditions: in vivo. On the technique in general: Falling from the rotarod earlier than controls is read as motor impairment.
Data set [8] is described as follows: Toxicity in ip dosed albino Sprague-Dawley rat assessed as behavioral toxicity after 0.25 to 0.5 hrs. It is filed as organism-based. The note with it: in vivo. In short, it runs like this: as §1
A short description of data set [9]: Inhibition of Na+ channel in mouse CAD cells assessed as slow inactivation by whole cell voltage clamp technique. The class given is cell-based. The method in brief: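 CAD cells (Ham's F12/EMEM, 8% FBS, 37 °C, 5% CO2) by whole-cell voltage clamp at room temperature. Na+ channel slow inactivation measured at −50 mV; IC50 is the concentration at which half of the channels reach a slow-inactivated state.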

Data set [10] in a line: Toxicity in po dosed albino Sprague-Dawley rat assessed as behavioral toxicity. The class given is organism-based. As to conditions: in vivo. In short, it runs like this:
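Neurological impairment was scored as behavioral toxicity in male albino Sprague-Dawley rats dosed orally, NIH Anticonvulsant Screening Program. The median impairing dose (TD50, mg/kg) was taken at the time of peak effect.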

Data set [11] concerns Mus musculus. As to the kind of experiment: Anticonvulsant activity against ip dosed albino CF1 mouse after […] by maximal electroshock seizure test. It is filed as functional.
In data set [12] the test system is CAD. As to the kind of experiment: Inhibition of Na+ channel in mouse CAD cells assessed as frequency-dependent inactivation at 10 uM by whole cell voltage clamp technique relative to control. It is filed as cell-based. The method in brief:
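Frequency (use)-dependent inhibition of Na+ currents in CAD cells by whole-cell voltage clamp at room temperature. Current trend and amplitude at 10 μM compared with control.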

Data set [13] relates to CAD. As to the kind of experiment: Inhibition of Na+ channel in mouse CAD cells assessed as fast inactivation by whole cell voltage clamp technique. The class given is cell-based. In short, it runs like this: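 Steady-state fast inactivation in CAD cells by whole-cell voltage clamp at room temperature. Cells held at −80 mV, given 500-ms prepulses from −120 to −10 mV in 10-mV steps, then a 20-ms step to 0 mV. Curves fitted with a single Boltzmann; V1/2 shift compared with 0.1% DMSO by ANOVA and Dunnett's test. Mean ± SEM.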

Data set [14] is described as follows: Toxicity in ip dosed albino Sprague-Dawley rat assessed as behavioral toxicity after 0.25 to 4 hrs. It is filed as organism-based. The note with it: in vivo. In short, it runs like this: as §1
Data set [15] has as its system Mus musculus. As to the kind of experiment: Anticonvulsant activity against ip dosed albino CF1 mouse after 1 to 4 hrs by 6 Hz psychomotor seizure test. It is filed as functional.
Data set [16] relates to Mus musculus. As to the kind of experiment: Anticonvulsant activity against ip dosed albino CF1 mouse after 0.25 to 4 hrs by subcutaneous pentylenetetrazol test. The class given is functional.
Data set [17] relates to Rattus norvegicus. Put plainly: Anticonvulsant activity against ip dosed albino Sprague-Dawley rat after 0.25 to 4 hrs by maximal electroshock seizure test. It is filed as functional. In short, it runs like this: as §2
The test system of data set [18] is Mus musculus. As to the kind of experiment: Anticonvulsant activity against ip dosed albino CF1 mouse after 0.25 to 4 hrs by maximal electroshock seizure test. It is filed as functional.
Data set [19] has as its system Mus musculus. Put plainly: Anticonvulsant activity against ip dosed albino CF1 mouse after 0.25 to 0.5 hrs by maximal electroshock seizure test. It is filed as functional.
Data set [20] concerns Mus musculus. Put plainly: Anticonvulsant activity against ip dosed albino CF1 mouse after 0.5 to 1 hr by 6 Hz psychomotor seizure test. The class given is functional.
In data set [21] the test system is Mus musculus. As to the kind of experiment: Anticonvulsant activity against ip dosed albino CF1 mouse after 0.5 to 4 hrs by subcutaneous pentylenetetrazol test. It is filed as functional.
Data set [22] deals with Mus musculus. Put plainly: Anticonvulsant activity against ip dosed albino CF1 mouse after 1 hr by 6 Hz psychomotor seizure test. It is filed as functional.

In the case of `Cl.NCc1ccc(-c2cccc(Cl)c2)cc1`, the ED50 (commonly the dose at which the effect has come halfway, by size or by number of responders) is less than 100 mg/kg in the data set with Mus musculus [1]; less than 100 mg/kg in the data set on Mus musculus [2]; less than 100 mg/kg in the data set with Mus musculus [3]; greater than 30 mg/kg in the data set on Rattus norvegicus [5]; 65 mg/kg in the data set with Rattus norvegicus [6]. For the same compound, the values for the TD50 in [4], in data set [7] and in [8] were greater than 30 mg/kg, greater than 100 mg/kg and 65 mg/kg, respectively.

Regarding `COC[C@@H](NC(C)=O)C(=O)NCc1ccccc1` [LACOSAMIDE], the IC50 (commonly the concentration at which inhibition is half-maximal) in data set [9] turned out to be 85 µM. Also, the TD50 – broadly, the dose at which the toxic effect under study appears in half of the subjects – in data set [10] was greater than 500 mg/kg.

`CCCC(CCC)C(=O)O` [VALPROIC ACID] yielded a median effective dose (ED50) in the data set on Mus musculus [11] of 270 mg/kg.

In the case of `NCc1ccc(OCc2cccc(F)c2)cc1`, in data set [9], the IC50 stood at 2.1 µM. Moreover, the inhibition result in the data set on CAD [12] and in the data set with CAD [13] was “Active” throughout.

As for `Cl.NCc1ccc(-c2ccc(Cl)cc2)cc1`, the results for the TD50 in data set [14], in [4] and in data set [7] were greater than 30 mg/kg, greater than 30 mg/kg and greater than 50 mg/kg, respectively. Besides, the ED50 in the data set on Mus musculus [15] was less than 100 mg/kg; with Mus musculus [16], greater than 50 mg/kg; with Rattus norvegicus [5] it was greater than 30 mg/kg; with Rattus norvegicus [17], greater than 30 mg/kg; in the data set with Mus musculus [18] it was greater than 50 mg/kg.

On to `Cl.NCc1ccc(-c2ccccc2)cc1`, for which the ED50 in the data set with Mus musculus [19] was 30 mg/kg; in the data set with Rattus norvegicus [5], greater than 30 mg/kg; in the data set with Rattus norvegicus [17], greater than 30 mg/kg; with Mus musculus [20], 100 mg/kg; in the data set with Mus musculus [21], greater than 300 mg/kg. Further, the figures for the TD50 in data set [14], in data set [4] and in [7] were greater than 30 mg/kg, greater than 30 mg/kg and greater than 100 mg/kg, respectively.

In the case of `COc1cccc(-c2ccc(CN)cc2)c1.Cl`, the TD50 in data set [14] is greater than 30 mg/kg; in [4], greater than 30 mg/kg; in [7] it was greater than 100 mg/kg. The ED50 with Mus musculus [22] is 100 mg/kg; in the data set with Mus musculus [11] it was less than 100 mg/kg; with Rattus norvegicus [5] it was greater than 30 mg/kg; in the data set with Rattus norvegicus [17] it was greater than 30 mg/kg; with Mus musculus [21], greater than 100 mg/kg.
